Measurements taken from ChEMBL document CHEMBL1158758, “Cassane- and norcassane-type diterpenes from Caesalpinia crista of Indonesia and their antimalarial activity against the growth of Plasmodium falciparum” (J Nat Prod, 2005).

system: Plasmodium falciparum; assay: Antimalarial activity against Plasmodium falciparum FCR3/A2; type: functional, organism-based; conditions: FCR-3
In short: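 P. falciparum FCR-3/A2 clone cultured in vitro in 24-well plates across a wide concentration range of each compound. Compounds held as 10^-2 M DMSO stocks at -20 °C (stock, not final). Daily blood smears tracked parasite growth. IC50 (50% growth inhibition vs untreated control) came from linear regression of concentration–response data.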

Row | IC50 [nM] | SMILES
1 | 98 | CC(=O)O[C@H]1CC(C)(C)[C@]2(O)CCc3c(cc4occc4c3C)[C@@]2(C)[C@H]1OC(C)=O
2 | 6500 | CC(=O)O[C@H]1[C@@H](OC(C)=O)C(C)(C)[C@]2(O)CCc3c(cc4occc4c3C)[C@@]2(C)[C@H]1OC(C)=O
3 | 200 | C=C1c2ccoc2C[C@H]2[C@H]1CC[C@@]1(O)C(C)(C)[C@H](OC(C)=O)[C@H](OC(C)=O)[C@H](OC(C)=O)[C@]21C
4 | 2000 | CC(=O)O[C@H]1[C@@H](OC(C)=O)C(C)(C)[C@]2(O)CC[C@H]3C(=O)c4ccoc4C[C@@H]3[C@@]2(C)[C@H]1OC(C)=O [3-O-ACETYLNORCAESALPININ A]
5 | 4000 | CC(=O)O[C@H]1C[C@@H](OC(C)=O)C(C)(C)[C@]2(O)CCc3c(cc4occc4c3C)[C@@]12C [CAESALDEKARINE]
6 | 800 | CC(=O)O[C@H]1CCC(C)(C)[C@]2(O)C[C@@H]3OC(=O)[C@@H]4c5ccoc5C[C@@H]([C@@H]34)[C@@]12C [CAESALMIN B]
7 | > 10000 | CC1(C)CC[C@H](O)[C@]2(C)[C@H]3Cc4occc4[C@H]4C(=O)O[C@@H](C[C@@]12O)[C@@H]43 [CAESALMIN G]
8 | 760 | C=C1c2ccoc2C[C@H]2[C@H]1CC[C@@]1(O)C(C)(C)[C@H](OC(C)=O)C[C@H](OC(C)=O)[C@]21C [CAESALPININ C]
9 | 800 | CC(=O)O[C@H]1CCC(C)(C)[C@]2(O)[C@@H](OC(C)=O)[C@@H]3OC(=O)[C@@H]4c5ccoc5C[C@@H]([C@@H]34)[C@@]12C [CAESALPININ D]
10 | 6500 | COC(=O)[C@@H]1c2ccoc2C[C@H]2[C@H]1C[C@H](OC(C)=O)[C@@]1(O)C(C)(C)CC[C@H](OC(C)=O)[C@]21C [CAESALPININ E]
11 | 650 | COC(=O)[C@@H]1c2ccoc2C[C@H]2[C@H]1C[C@H](OC(C)=O)[C@@]1(O)C(C)(C)CCC(=O)[C@]21C [CAESALPININ F]
12 | 800 | CC(=O)O[C@H]1CC(C)(C)[C@]2(O)CC[C@H]3C(=O)c4ccoc4C[C@@H]3[C@@]2(C)[C@H]1OC(C)=O [NORCAESALPININ A]
13 | 260 | CC(=O)O[C@H]1C[C@@H](OC(C)=O)C(C)(C)[C@]2(O)CC[C@H]3C(=O)c4ccoc4C[C@@H]3[C@@]12C [NORCAESALPININ B]
14 | 90 | CC(=O)O[C@H]1CCC(C)(C)[C@]2(O)C[C@H](O)[C@H]3C(=O)c4ccoc4C[C@@H]3[C@@]12C [NORCAESALPININ E]

Row | SMILES | IC50 [nM]
15 | COC(=O)[C@@H]1c2ccoc2C[C@H]2[C@H]1[C@@H](OC(C)=O)C[C@@]1(O)C(C)(C)CC[C@H](OC(C)=O)[C@]21C [ACETOXYBONDUCELLPIN C] | 600
16 | CC(=O)O[C@H]1CC(C)(C)[C@]2(O)CCc3c(cc(O)c(C=O)c3C)[C@@]2(C)[C@H]1OC(C)=O [NORCAESALPININ C] | 5000
